According to ChEMBL document CHEMBL3045143, “Role of exogenously supplied ferulic and p-coumaric acids in mimicking the mode of action of acetolactate synthase inhibiting herbicides” (J Agric Food Chem, 2011):
The source made the active and inactive calls. No cut-off for these calls is given here.

Assays:
[1] = tested on: Pisum sativum; assay: Growth inhibition in Pisum sativum (pea) assessed as shoot growth arrest at 1 mM added to nutrient medium measured within 10 days post onset of compound treatment; type: functional, organism-based; settings: Lathyrus oleraceus
Summary of the method: (§1)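 Pea (Pisum sativum cv. Snap Sugar Boys) plants were grown in nutrient solution. At 12 days old, 1 mM phenolic acid was added to the solution. The solution was replaced every 3 days and kept at pH 6–7. Samples were collected at 0, 1, 3, 7, 10 and 15 days. Untreated plants were controls. One-way ANOVA with Fisher test, p < 0.05.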

[2] = tested on: Root; assay: Drug level in Pisum sativum (pea) roots at 1 mM added to nutrient medium measured 5 to 15 days post onset of compound treatment by HPLC method; type: ADME; settings: lathyrus oleraceus, 1000 µM; summary of the method: as §1
[3] = tested on: Leaf; assay: Increase in quinate content in Pisum sativum (pea) leaves at 1 mM added to nutrient medium measured 5 to 15 days post onset of compound treatment by ion chromatography; type: functional; settings: Lathyrus oleraceus; summary of the method: as §1
[4] = tested on: Root; assay: Induction of PDC protein expression in Pisum sativum (pea) roots at 1 mM added to nutrient medium measured 5 to 15 days post onset of compound treatment by immunoblot; type: functional; settings: Lathyrus oleraceus; summary of the method: as §1
[5] = tested on: Pisum sativum; assay: Growth inhibition in Pisum sativum (pea) assessed as root elongation arrest at 1 mM added to nutrient medium measured within 1 day post onset of compound treatment; type: functional, organism-based; settings: Lathyrus oleraceus; summary of the method: as §1
[6] = tested on: Root; assay: Effect on starch content in Pisum sativum (pea) roots at 1 mM added to nutrient medium measured 5 to 15 days post onset of compound treatment by capillary electrophoresis method; type: functional; settings: Lathyrus oleraceus; summary of the method: as §1
[7] = tested on: Root; assay: Induction of ADH protein enzyme expression in Pisum sativum (pea) roots at 1 mM added to nutrient medium measured 5 to 15 days post onset of compound treatment by immunoblot; type: functional; settings: Lathyrus oleraceus; summary of the method: as §1
[8] = tested on: Leaf; assay: Increase in starch content in Pisum sativum (pea) leaves at 1 mM added to nutrient medium measured 5 to 15 days post onset of compound treatment by capillary electrophoresis method; type: functional; settings: Lathyrus oleraceus; summary of the method: as §1
[9] = tested on: Root; assay: Increase in lignin content in Pisum sativum (pea) roots at 1 mM added to nutrient medium measured 5 to 15 days post onset of compound treatment; type: functional; settings: Lathyrus oleraceus; summary of the method: as §1
[10] = tested on: Leaf; assay: Drug level in Pisum sativum (pea) leaves at 1 mM added to nutrient medium measured 5 to 15 days post onset of compound treatment by HPLC method; type: ADME; settings: lathyrus oleraceus, 1000 µM; summary of the method: as §1
[11] = tested on: Root; assay: Reduction in PAL activity in Pisum sativum (pea) roots at 1 MM added to nutrient medium measured 7 days post onset of compound treatment; type: functional; set-up: dose or concentration left out as unconfirmed; settings: Lathyrus oleraceus; summary of the method: as §1
[12] = tested on: Root; assay: Effect on sucrose content in Pisum sativum (pea) roots at 1 mM added to nutrient medium measured 5 to 15 days post onset of compound treatment by capillary electrophoresis method; type: functional; settings: Lathyrus oleraceus; summary of the method: as §1
[13] = tested on: Leaf; assay: Induction of caffeic acid accumulation in Pisum sativum (pea) leaves at 28 nM added to nutrient medium measured 5 to 15 days post onset of compound treatment by HPLC method; type: functional; settings: Lathyrus oleraceus
Summary of the method: (§2)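 Compound was added to the nutrient solution of 12-day-old pea plants (cv. Snap Sugar Boys), renewed every 3 days at pH 6–7. Leaves or roots were sampled at 0, 1, 3, 7, 10 and 15 days. Values are mean ± standard error, n = 5 single plants. One-way ANOVA with Fisher test versus untreated controls on each day, p < 0.05.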

[14] = tested on: Root; assay: Induction of p-coumaric acid accumulation in Pisum sativum (pea) roots at 28 nM added to nutrient medium measured 5 to 15 days post onset of compound treatment by HPLC method; type: functional; settings: Lathyrus oleraceus; summary of the method: as §2
[15] = tested on: Leaf; assay: Induction of p-coumaric acid accumulation in Pisum sativum (pea) leaves at 28 nM added to nutrient medium measured 5 to 15 days post onset of compound treatment by HPLC method; type: functional; settings: Lathyrus oleraceus; summary of the method: as §2
[16] = tested on: Root; assay: Induction of DAHPS enzyme expression in Pisum sativum (pea) roots at 28 nM added to nutrient medium measured 5 to 15 days post onset of compound treatment by immunoblot; type: functional; settings: Lathyrus oleraceus
Summary of the method: (§3)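 Roots were taken from pea plants (cv. Snap Sugar Boys) treated via nutrient solution from 12 days old, with the solution renewed every 3 days. Samples were taken at days 3, 7, 10 and 15.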

[17] = tested on: Root; assay: Induction of ferulic acid accumulation in Pisum sativum (pea) roots at 28 nM added to nutrient medium measured 5 to 15 days post onset of compound treatment by HPLC method; type: functional; settings: Lathyrus oleraceus; summary of the method: as §2
[18] = tested on: Root; assay: Reduction in sinapic acid accumulation in Pisum sativum (pea) roots at 28 nM added to nutrient medium measured 3 to 10 days post onset of compound treatment by HPLC method; type: functional; settings: Lathyrus oleraceus; summary of the method: as §2
[19] = tested on: Root; assay: Induction of caffeic acid accumulation in Pisum sativum (pea) roots at 28 nM added to nutrient medium measured 5 to 15 days post onset of compound treatment by HPLC method; type: functional; settings: Lathyrus oleraceus; summary of the method: as §2
[20] = tested on: Pisum sativum; assay: Growth inhibition in Pisum sativum (pea) at 28 nM added to nutrient medium measured 22 to 23 days post onset of compound treatment; type: functional, organism-based; settings: Lathyrus oleraceus
Summary of the method: (§4)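 Pea (cv. Snap Sugar Boys) grown hydroponically. Compound added to the nutrient solution at 12 days old. Solution was renewed every 3 days, with pH held between 6 and 7. Plants were followed over the treatment period.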

[21] = tested on: Leaf; assay: Induction of sinapic acid accumulation in Pisum sativum (pea) leaves at 28 nM added to nutrient medium measured 5 to 15 days post onset of compound treatment by HPLC method; type: functional; settings: Lathyrus oleraceus; summary of the method: as §2
[22] = tested on: Leaf; assay: Induction of ferulic acid accumulation in Pisum sativum (pea) leaves at 28 nM added to nutrient medium measured 5 to 15 days post onset of compound treatment by HPLC method; type: functional; settings: Lathyrus oleraceus; summary of the method: as §2
[23] = tested on: Leaf; assay: Induction of sinapic acid accumulation in Pisum sativum (pea) leaves at 69 uM added to nutrient medium measured 5 to 15 days post onset of compound treatment by HPLC method; type: functional; settings: Lathyrus oleraceus; summary of the method: as §2
[24] = tested on: Root; assay: Induction of DAHPS enzyme expression in Pisum sativum (pea) roots at 69 uM added to nutrient medium measured 5 to 15 days post onset of compound treatment by immunoblot; type: functional; settings: Lathyrus oleraceus; summary of the method: as §3
[25] = tested on: Pisum sativum; assay: Growth inhibition in Pisum sativum (pea) at 69 uM added to nutrient medium measured 22 to 23 days post onset of compound treatment; type: functional, organism-based; settings: Lathyrus oleraceus; summary of the method: as §4
[26] = tested on: Root; assay: Reduction in sinapic acid accumulation in Pisum sativum (pea) roots at 69 uM added to nutrient medium measured 3 to 10 days post onset of compound treatment by HPLC method; type: functional; settings: Lathyrus oleraceus; summary of the method: as §2
[27] = tested on: Root; assay: Increase in lignin content in Pisum sativum (pea) roots at 69 uM added to nutrient medium measured 10 days post onset of compound treatment; type: functional; settings: Lathyrus oleraceus
Summary of the method: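 Compound was added to the nutrient solution of 12-day-old pea plants (cv. Snap Sugar Boys). Solution was renewed every 3 days at pH 6–7. Lignin was measured in roots from plants sampled on set days up to day 15.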

[28] = tested on: Leaf; assay: Induction of p-coumaric acid accumulation in Pisum sativum (pea) leaves at 69 uM added to nutrient medium measured 5 to 15 days post onset of compound treatment by HPLC method; type: functional; settings: Lathyrus oleraceus; summary of the method: as §2
[29] = tested on: Root; assay: Induction of caffeic acid accumulation in Pisum sativum (pea) roots at 69 uM added to nutrient medium measured 5 to 15 days post onset of compound treatment by HPLC method; type: functional; settings: Lathyrus oleraceus; summary of the method: as §2
[30] = tested on: Root; assay: Induction of ferulic acid accumulation in Pisum sativum (pea) roots at 69 uM added to nutrient medium measured 5 to 15 days post onset of compound treatment by HPLC method; type: functional; settings: Lathyrus oleraceus; summary of the method: as §2
[31] = tested on: Leaf; assay: Induction of ferulic acid accumulation in Pisum sativum (pea) leaves at 69 uM added to nutrient medium measured 5 to 15 days post onset of compound treatment by HPLC method; type: functional; settings: Lathyrus oleraceus; summary of the method: as §2
[32] = tested on: Leaf; assay: Induction of caffeic acid accumulation in Pisum sativum (pea) leaves at 69 uM added to nutrient medium measured 5 to 15 days post onset of compound treatment by HPLC method; type: functional; settings: Lathyrus oleraceus; summary of the method: as §2
[33] = tested on: Root; assay: Induction of p-coumaric acid accumulation in Pisum sativum (pea) roots at 69 uM added to nutrient medium measured 5 to 15 days post onset of compound treatment by HPLC method; type: functional; settings: Lathyrus oleraceus; summary of the method: as §2
[34] = tested on: Root; assay: Induction of PAL activity in Pisum sativum (pea) roots at 69 uM added to nutrient medium measured 5 to 15 days post onset of compound treatment; type: functional; settings: Lathyrus oleraceus
Summary of the method: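 Roots were taken from 12-day-old pea plants (cv. Snap Sugar Boys) treated via nutrient solution, renewed every 3 days at pH 6–7. For PAL activity, extracts were not filtered on Sephadex G-25. Reaction ran 1 h at 37 °C, then HCl was added and the mixture was centrifuged at 5000g for 5 min.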

COc1cc(/C=C/C(=O)O)ccc1O [FERULATE]
Activity [1]: Active | Drug uptake [2]: Active | Activity [3]: Active | Activity [4]: Active | Activity [5]: Active | Activity [6]: inactive | Activity [7]: Active | Activity [8]: Active | Activity [9]: Active | Drug uptake [10]: Active | Activity [11]: Active | Activity [12]: inactive

COc1nc(C)nc(NC(=O)NS(=O)(=O)c2ccccc2Cl)n1
Activity [13]: Active | Activity [14]: Active | Activity [15]: Active | Activity [16]: Active | Activity [17]: Active | Activity [18]: Active | Activity [19]: Active | growth inhibition (GI) [20]: Active | Activity [21]: Active | Activity [22]: Active

O=C(O)/C=C/c1ccc(O)cc1 [COUMARIC ACID]
Activity [1]: Active | Drug uptake [2]: Active | Activity [3]: Active | Activity [4]: Active | Activity [5]: Active | Activity [6]: inactive | Activity [7]: Active | Activity [8]: Active | Drug uptake [10]: Active | Activity [12]: inactive

CCc1cnc(C2=NC(C)(C(C)C)C(=O)N2)c(C(=O)O)c1 (centres undefined)
Activity [23]: Active | Activity [24]: Active | growth inhibition (GI) [25]: Active | Activity [26]: Active | Activity [27]: Active | Activity [28]: Active | Activity [29]: Active | Activity [30]: Active | Activity [31]: Active | Activity [32]: Active | Activity [33]: Active | Activity [34]: inactive
